Legend:
Plasma [1] = test: Anticoagulant potency in human plasma assessed as concentration required to double prothrombin time after 4 mins; assay type: functional
Outline: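 Human normal plasma was preincubated with compound in DMSO at 37 °C for 4 min. Clotting was started with thromboplastin and PT was timed on an automatic coagulometer. Prolongation was referenced to DMSO vehicle, and PT2 (clotting-time doubling concentration) was obtained from a least-squares regression line. Duplicate measurements, averaged.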

Coagulation factor X = Coagulation factor X (Homo sapiens, UniProt P00742); test: Inhibition of human factor 10a
Coagulation factor X, sequence (P00742 41-179 limits assumed): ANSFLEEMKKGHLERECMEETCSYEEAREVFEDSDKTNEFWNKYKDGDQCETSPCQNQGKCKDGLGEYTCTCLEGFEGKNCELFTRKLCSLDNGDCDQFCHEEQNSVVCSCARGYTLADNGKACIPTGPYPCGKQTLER
Coagulation factor X, sequence (P00742 235-488 limits assumed): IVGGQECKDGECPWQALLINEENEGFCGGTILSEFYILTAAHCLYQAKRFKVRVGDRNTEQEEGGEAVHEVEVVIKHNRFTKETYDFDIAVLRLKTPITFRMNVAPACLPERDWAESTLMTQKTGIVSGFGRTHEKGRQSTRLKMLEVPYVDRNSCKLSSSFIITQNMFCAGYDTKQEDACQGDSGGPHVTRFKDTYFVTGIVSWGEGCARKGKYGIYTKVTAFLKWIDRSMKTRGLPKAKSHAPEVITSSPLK
Outline: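 Human FXa was preincubated with compound in DMSO; 3 mM chromogenic substrate (stock) was added for 10 min at 37 °C. Inhibition was computed against DMSO control, with IC50 from least-squares regression; duplicate means.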

Plasma [2] = test: Anticoagulant potency in mouse plasma assessed as concentration required to double prothrombin time after 4 mins; assay type: functional
Mus musculus = test: Ex vivo anticoagulant potency in ICR mouse blood at 30 mg/kg, po after 1 hr expressed as ratio of prothrombin time in drug treated animal to control; assay type: functional
Outline: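 Male ICR mice (30-35 g), fasted >12 h, received compound orally at 30 mg/kg as a suspension in 0.5% methylcellulose; controls got vehicle alone (n = 3-5). Aortic blood was taken at 1 h under pentobarbital into 3.8% citrate (9:1). Platelet-poor plasma (1000g, 10 min) was preincubated 4 min at 37 °C, then thromboplastin added. Clotting time expressed as ratio versus control.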

CYP3A4 = CYP3A4 (Homo sapiens, UniProt P08684); test: Inhibition of human CYP3A4 at 1 uM by spectrofluorimeter; assay type: ADME
CYP3A4, sequence (P08684 whole entry): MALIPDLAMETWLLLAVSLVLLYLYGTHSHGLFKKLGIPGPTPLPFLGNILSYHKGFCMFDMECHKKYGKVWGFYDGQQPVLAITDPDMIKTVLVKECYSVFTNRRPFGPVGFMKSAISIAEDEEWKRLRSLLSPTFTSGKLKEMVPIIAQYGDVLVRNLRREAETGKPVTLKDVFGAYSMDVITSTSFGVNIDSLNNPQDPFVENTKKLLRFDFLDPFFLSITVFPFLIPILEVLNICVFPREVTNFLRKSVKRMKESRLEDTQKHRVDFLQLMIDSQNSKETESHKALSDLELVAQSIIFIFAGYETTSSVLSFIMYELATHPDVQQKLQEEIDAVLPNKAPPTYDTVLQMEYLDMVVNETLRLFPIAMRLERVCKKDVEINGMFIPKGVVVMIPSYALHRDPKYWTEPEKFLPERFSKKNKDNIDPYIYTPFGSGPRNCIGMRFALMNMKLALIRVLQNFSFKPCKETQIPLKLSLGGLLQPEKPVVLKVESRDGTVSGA
Outline: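 Microsomes from CYP3A4-expressing insect cells were incubated with 40 µM 7-benzyloxyquinoline and 1 µM test compound. Metabolite formed was quantified with a spectrofluorometer.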

Prothrombin = Prothrombin (Homo sapiens, UniProt P00734); test: Inhibition of human thrombin
Outline: (§1)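 Chromogenic assays at 37 °C. Final enzyme levels: thrombin 0.080 U/mL, trypsin 0.040 µg/mL, plasmin 0.040 U/mL, kallikrein 0.020 U/mL, t-PA 4000 U/mL. Compound was preincubated with enzyme in buffer for 30 min, then substrate added and p-nitroanilide release monitored continuously for 5 min at 405 nm. Ki taken from Lineweaver–Burk plots across substrate concentrations.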

[3] = target: Tissue-type plasminogen activator (Homo sapiens, UniProt P00750); test: Inhibition of human tPA; outline: as §1
Tissue-type plasminogen activator, sequence (P00750 whole entry): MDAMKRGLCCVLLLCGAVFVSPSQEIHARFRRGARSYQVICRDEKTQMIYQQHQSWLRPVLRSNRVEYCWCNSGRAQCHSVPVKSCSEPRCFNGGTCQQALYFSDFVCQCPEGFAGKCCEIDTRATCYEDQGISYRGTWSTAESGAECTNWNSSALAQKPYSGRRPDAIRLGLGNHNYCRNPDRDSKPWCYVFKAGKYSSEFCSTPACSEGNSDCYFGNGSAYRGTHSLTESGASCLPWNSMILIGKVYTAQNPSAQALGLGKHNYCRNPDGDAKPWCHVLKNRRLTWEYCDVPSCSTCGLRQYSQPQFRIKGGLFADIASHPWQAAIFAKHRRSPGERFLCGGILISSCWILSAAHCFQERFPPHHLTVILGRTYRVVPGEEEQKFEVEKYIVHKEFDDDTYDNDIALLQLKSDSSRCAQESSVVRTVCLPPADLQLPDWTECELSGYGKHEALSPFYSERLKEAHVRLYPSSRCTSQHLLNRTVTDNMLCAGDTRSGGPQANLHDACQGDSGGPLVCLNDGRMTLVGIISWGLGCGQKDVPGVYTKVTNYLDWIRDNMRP

[4] = Total clearance in cynomolgus monkey at 1 mg/kg, iv; assay type: ADME, organism-based, Macaca fascicularis; parameters: dose 1 mg/kg, route intravenous; settings: in vivo
Outline: (§2)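 Male cynomolgus monkeys (n = 3), fasted; dosed iv (1 mg/kg in DMA/PEG400) or po (1 mg/kg, 0.5% methylcellulose suspension). Femoral vein blood drawn up to 24 h; plasma deproteinized with acetonitrile, diluted with 0.01 M ammonium formate pH 3.0, and analysed by LC/MS/MS (ODS column, positive ion turbo ionspray). Values given as mean ± SD of three determinations.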

Plasma [5] = test: Anticoagulant potency in cynomolgus monkey plasma assessed as concentration required to double prothrombin time; assay type: functional, Macaca fascicularis
Cynomolgus monkey [6] = test: Ex vivo anticoagulant potency in cynomolgus monkey blood assessed as prothrombin time prolongation at 3 mg/kg, po after 4 hrs; assay type: functional, Macaca fascicularis
Outline: (§3)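 Male cynomolgus monkeys (3.5-4 kg), fasted >12 h, n = 3, given 3 mg/kg orally. Femoral vein blood was drawn into 3.8% citrate (9:1) at intervals, spun at 1000g for 10 min to platelet-poor plasma, and PT measured with thromboplastin on a coagulometer. Results are % of basal value, mean ± SEM.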

Trypsin = Trypsin (Homo sapiens, UniProt P07477+P07478+P35030); test: Inhibition of human trypsin; assay type: protein assay; outline: as §1
Plasminogen = Plasminogen (Homo sapiens, UniProt P00747); test: Inhibition of human plasmin; outline: as §1
Plasminogen, sequence (P00747 97-580 limits assumed): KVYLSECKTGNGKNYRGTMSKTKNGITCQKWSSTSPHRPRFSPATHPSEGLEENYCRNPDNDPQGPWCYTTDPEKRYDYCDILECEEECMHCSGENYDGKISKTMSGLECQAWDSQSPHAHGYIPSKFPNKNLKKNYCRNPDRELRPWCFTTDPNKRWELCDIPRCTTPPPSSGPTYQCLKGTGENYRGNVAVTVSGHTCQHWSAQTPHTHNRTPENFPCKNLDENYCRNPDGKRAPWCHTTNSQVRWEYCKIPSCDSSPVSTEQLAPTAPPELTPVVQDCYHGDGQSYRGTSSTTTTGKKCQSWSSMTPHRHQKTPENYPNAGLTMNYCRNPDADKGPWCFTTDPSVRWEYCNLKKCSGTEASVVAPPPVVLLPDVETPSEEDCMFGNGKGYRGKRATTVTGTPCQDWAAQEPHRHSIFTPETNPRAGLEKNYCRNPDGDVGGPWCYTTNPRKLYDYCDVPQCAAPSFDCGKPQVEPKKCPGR
Plasminogen, sequence (P00747 581-810 limits assumed): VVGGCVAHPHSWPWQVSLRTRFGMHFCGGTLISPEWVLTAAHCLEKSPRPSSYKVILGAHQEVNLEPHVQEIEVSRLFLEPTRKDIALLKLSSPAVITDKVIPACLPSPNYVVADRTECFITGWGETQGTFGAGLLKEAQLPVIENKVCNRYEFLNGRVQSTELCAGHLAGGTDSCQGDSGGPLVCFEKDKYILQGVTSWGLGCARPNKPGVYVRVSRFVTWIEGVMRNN

[7] = AUC in cynomolgus monkey at 1 mg/kg, po; assay type: ADME, organism-based, Macaca fascicularis; parameters: dose 1 mg/kg, route oral; settings: plasma; outline: as §2
Cynomolgus monkey [8] = test: Ex vivo anticoagulant potency in cynomolgus monkey blood assessed as prothrombin time prolongation at 3 mg/kg, po after 0.5 hr; assay type: functional, Macaca fascicularis; outline: as §3
Cynomolgus monkey [9] = test: Ex vivo anticoagulant potency in cynomolgus monkey blood assessed as prothrombin time prolongation at 3 mg/kg, po after 1 hr; assay type: functional, Macaca fascicularis; outline: as §3
[10] = Cmax in cynomolgus monkey at 1 mg/kg, po; assay type: ADME, organism-based, Macaca fascicularis; parameters: dose 1 mg/kg, route oral; settings: in vivo; outline: as §2
Plasma kallikrein = Plasma kallikrein (Homo sapiens, UniProt P03952); test: Inhibition of human kallikrein; outline: as §1
Plasma kallikrein, sequence (P03952 20-390 limits assumed): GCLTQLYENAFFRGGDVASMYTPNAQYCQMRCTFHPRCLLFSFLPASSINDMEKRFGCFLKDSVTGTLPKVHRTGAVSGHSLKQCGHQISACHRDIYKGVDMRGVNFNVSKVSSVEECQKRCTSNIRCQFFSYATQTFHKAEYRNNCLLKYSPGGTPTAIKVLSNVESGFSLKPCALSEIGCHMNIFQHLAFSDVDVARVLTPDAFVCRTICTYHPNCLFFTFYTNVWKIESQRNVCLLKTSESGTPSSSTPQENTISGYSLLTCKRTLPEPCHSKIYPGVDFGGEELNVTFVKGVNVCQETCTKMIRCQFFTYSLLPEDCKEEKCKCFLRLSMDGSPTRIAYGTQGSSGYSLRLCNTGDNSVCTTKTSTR
Plasma kallikrein, sequence (P03952 391-638 limits assumed): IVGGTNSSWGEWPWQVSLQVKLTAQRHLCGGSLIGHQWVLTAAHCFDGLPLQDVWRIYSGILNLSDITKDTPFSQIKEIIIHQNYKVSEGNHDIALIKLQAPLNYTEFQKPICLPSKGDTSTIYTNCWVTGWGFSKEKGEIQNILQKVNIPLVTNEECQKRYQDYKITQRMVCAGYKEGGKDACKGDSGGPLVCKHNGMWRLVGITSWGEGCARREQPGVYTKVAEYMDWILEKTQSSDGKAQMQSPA

[11] = Drug concentration in cynomolgus monkey at 1 mg/kg, iv after 5 mins; assay type: ADME, organism-based, Macaca fascicularis; parameters: dose 1 mg/kg, route intravenous; settings: in vivo, read-out: Activity; outline: as §2
Cynomolgus monkey [12] = test: Ex vivo anticoagulant potency in cynomolgus monkey blood assessed as prothrombin time prolongation at 3 mg/kg, po after 2 hrs; assay type: functional, Macaca fascicularis; outline: as §3
[13] = Tmax in cynomolgus monkey at 1 mg/kg, po; assay type: ADME, organism-based, Macaca fascicularis; parameters: dose 1 mg/kg, route oral; settings: in vivo; outline: as §2
[14] = Volume of distribution at steady state in cynomolgus monkey at 1 mg/kg, iv; assay type: ADME, organism-based, Macaca fascicularis; parameters: dose 1 mg/kg, route intravenous; settings: in vivo, read-out: Vdss; outline: as §2
Cynomolgus monkey [15] = test: AUC in cynomolgus monkey at 1 mg/kg, iv; assay type: ADME, organism-based, Macaca fascicularis, Plasma; parameters: dose 1 mg/kg, route intravenous; settings: in vivo; outline: as §2
[16] = Mean residence time in cynomolgus monkey at 1 mg/kg, po; assay type: ADME, organism-based, Macaca fascicularis; parameters: dose 1 mg/kg, route oral; settings: in vivo; outline: as §2
Cynomolgus monkey [17] = test: Ex vivo anticoagulant potency in cynomolgus monkey blood assessed as prothrombin time prolongation at 3 mg/kg, po after 8 hrs; assay type: functional, Macaca fascicularis; outline: as §3
[18] = Mean residence time in cynomolgus monkey at 1 mg/kg, iv; assay type: ADME, organism-based, Macaca fascicularis; parameters: dose 1 mg/kg, route intravenous; settings: in vivo; outline: as §2
[19] = Oral bioavailability in cynomolgus monkey at 1 mg/kg; assay type: ADME, organism-based, Macaca fascicularis; settings: in vivo; outline: as §2

For `NC(=O)CN(CCCS(=O)(=O)c1ccc2cc(Cl)ccc2c1)C(=O)C1CCN(c2ccncc2)CC1`, the Activity (Plasma [1]) was 2.1 µM and the IC50 (Coagulation factor X) was 120 nM.

For `CCN(CCCS(=O)(=O)c1ccc2cc(Cl)ccc2c1)C(=O)C1CCN(c2ccncc2)CC1`, the Activity (Plasma [1]) was 3.2 µM and the IC50 (Coagulation factor X) was 120 nM.

In the case of `CCOC(=O)CN(C(=O)CCS(=O)(=O)c1ccc2cc(Cl)ccc2c1)C1CCN(c2ccncc2)CC1`, the Activity (Plasma [1]) is reported as 1.1 µM, the Activity (Plasma [2]) is reported as 10 µM and the Ratio (Mus musculus) is reported as 1.1. For the same compound, the IC50 (Coagulation factor X) was 60 nM.

`CC(C)N(CCCS(=O)(=O)c1ccc2cc(Cl)ccc2c1)C(=O)C1CCN(c2ccncc2)CC1` showed an Activity (Plasma [1]) of 8.4 µM and an IC50 (Coagulation factor X) of 250 nM.

In the case of `CCOC(=O)CCN(C(=O)CCS(=O)(=O)c1ccc2cc(Cl)ccc2c1)C1CCN(c2ccncc2)CC1`, the Activity (Plasma [1]) is reported as 0.85 µM, the Activity (Plasma [2]) is reported as 14 µM and the Ratio (Mus musculus) is reported as 1.

`Cc1cc(N2CCC(N(C)C(=O)CCS(=O)(=O)c3ccc4cc(Cl)ccc4c3)CC2)cc(C)n1` gave an inhibition at 1 µM (CYP3A4) of 40%, an Activity (Plasma [1]) of 1.6 µM and an Activity (Plasma [2]) of 4.1 µM. It also gave a Ratio (Mus musculus) of 1.3.

With `CN(C(=O)CCS(=O)(=O)c1ccc2cc(Cl)ccc2c1)C1CCN(c2ccncc2)CC1` the inhibition at 1 µM (CYP3A4) was 81%, the Activity (Plasma [1]) was 1 µM and the Activity (Plasma [2]) was 8 µM. The Ratio (Mus musculus) was 1.6 and the IC50 (Coagulation factor X) was 50 nM.

Work on `CN(C(=O)CCCS(=O)(=O)c1ccc2cc(Cl)ccc2c1)C1CCN(c2ccncc2)CC1` yielded an IC50 (Coagulation factor X) of 140 nM.

With `O=C(O)CN(CCCS(=O)(=O)c1ccc2cc(Cl)ccc2c1)C(=O)C1CCN(c2ccncc2)CC1` the Activity (Plasma [1]) was 1.8 µM, the Activity (Plasma [2]) was 14 µM and the Ratio (Mus musculus) was 1. The IC50 (Coagulation factor X) was 54 nM.

With `Cc1ccc2cc(S(=O)(=O)CCC(=O)N(C)C3CCN(c4ccnc(C)c4)CC3)ccc2c1` the IC50 (Coagulation factor X) was 720 nM.

For `Cc1cc(N2CCC(N(C)C(=O)CCS(=O)(=O)c3ccc4cc(Cl)ccc4c3)CC2)ccn1`, the Ki (Prothrombin) was 7500 nM, the inhibition at 1 µM (CYP3A4) was 40% and the Ki [3] was 67000 nM. The clearance [4] was 12.2 mL/min/kg, the Activity (Plasma [5]) was 1.1 µM and the Activity (Cynomolgus monkey [6]) was 144.6%. For the same compound, the Ki (Trypsin) was greater than 200000 nM, the Ki (Plasminogen) was greater than 200000 nM and the AUC [7] was 1030 ng·h/mL. The Activity (Cynomolgus monkey [8]) was 142%, the Activity (Cynomolgus monkey [9]) was 133.6% and the Activity (Plasma [1]) was 1.6 µM. The Cmax [10] was 134 ng/mL, the Ki (Plasma kallikrein) was 3000 nM and the concentration at 5 min [11] was 565 ng/mL. It also gave an Activity (Cynomolgus monkey [12]) of 146.9%, an Activity (Plasma [2]) of 4.8 µM and a Tmax [13] of 2 h. It also gave a Vd [14] of 3.29 L/kg, an AUC (Cynomolgus monkey [15]) of 1580 ng·h/mL and a Ratio (Mus musculus) of 1.6. It also gave an MRT [16] of 6.6 h, an Activity (Cynomolgus monkey [17]) of 117.7% and an MRT [18] of 4.54 h. For the same compound, the bioavailability [19] was 66.7%, the IC50 (Coagulation factor X) was 61 nM and the Ki (Coagulation factor X) was 15 nM.

For `CN(CCS(=O)(=O)c1ccc2cc(Cl)ccc2c1)C(=O)C1CCN(c2ccncc2)CC1`, the IC50 (Coagulation factor X) was 840 nM.

Compound `Cc1cc(N2CCC(N(C)C(=O)CCS(=O)(=O)c3ccc4ccc(Cl)cc4c3)CC2)ccn1` has an IC50 (Coagulation factor X) greater than 5000 nM.

With `Cc1cc(N2CCC(N(C)C(=O)CCS(=O)(=O)c3cc4ccc(Cl)cc4s3)CC2)ccn1` the IC50 (Coagulation factor X) was greater than 5000 nM.

Work on `Cc1cc(N2CCC(N(C)C(=O)CCS(=O)(=O)c3ccc4c(Cl)cccc4c3)CC2)ccn1` yielded an IC50 (Coagulation factor X) greater than 5000 nM.

`Cc1cc(N2CCC(N(C)C(=O)CCS(=O)(=O)c3cc4cc(Cl)ccc4s3)CC2)ccn1` showed an IC50 (Coagulation factor X) greater than 5000 nM.

With `NCCN(C(=O)CCS(=O)(=O)c1ccc2cc(Cl)ccc2c1)C1CCN(c2ccncc2)CC1` the Activity (Plasma [1]) was 0.63 µM, the Activity (Plasma [2]) was 8.6 µM and the Ratio (Mus musculus) was 1. The IC50 (Coagulation factor X) was 95 nM.

`CN(C(=O)CCS(=O)(=O)c1ccc2cc(Cl)ccc2c1)C1CCN(c2ccnc(N)c2)CC1` gave an inhibition at 1 µM (CYP3A4) of 49%, an Activity (Plasma [1]) of 3.6 µM and an IC50 (Coagulation factor X) of 79 nM.

In the case of `CN(C(=O)CCS(=O)(=O)c1ccc2cc(Cl)ccc2c1)C1CCN(c2ccnc(CO)c2)CC1`, the inhibition at 1 µM (CYP3A4) is reported as 21%, the Activity (Plasma [1]) is reported as 1.5 µM and the Activity (Plasma [2]) is reported as 6.4 µM. It also gave a Ratio (Mus musculus) of 1.1 and an IC50 (Coagulation factor X) of 110 nM.

In the case of `O=C(CCS(=O)(=O)c1ccc2cc(Cl)ccc2c1)N1CCN(c2ccncc2)CC1`, the IC50 (Coagulation factor X) is reported as 160 nM.

`CC(=N)N1CC[C@H](Oc2ccc([C@H](Cc3ccc4ccc(C(=N)N)cc4c3)C(=O)O)cc2)C1` [DX-9065A] showed an Activity (Plasma [1]) of 0.69 µM and an Activity (Plasma [2]) of 6.8 µM.

For `O=C(C1CCN(c2ccncc2)CC1)N1CCN(S(=O)(=O)c2ccc3cc(Cl)ccc3c2)CC1`, the IC50 (Coagulation factor X) was 33 nM.

With `O=C(NCCCS(=O)(=O)c1ccc2cc(Cl)ccc2c1)C1CCN(c2ccncc2)CC1` the IC50 (Coagulation factor X) was 470 nM.

In the case of `CCOC(=O)CN(CCCS(=O)(=O)c1ccc2cc(Cl)ccc2c1)C(=O)C1CCN(c2ccncc2)CC1`, the Activity (Plasma [1]) is reported as 1.9 µM, the Activity (Plasma [2]) is reported as 11 µM and the Ratio (Mus musculus) is reported as 1. For the same compound, the IC50 (Coagulation factor X) was 64 nM.

In the case of `CN(C(=O)CS(=O)(=O)c1ccc2cc(Cl)ccc2c1)C1CCN(c2ccncc2)CC1`, the IC50 (Coagulation factor X) is reported as 720 nM.

In the case of `CN(CCCS(=O)(=O)c1ccc2cc(Cl)ccc2c1)C(=O)C1CCN(c2ccncc2)CC1`, the Activity (Plasma [1]) is reported as 1.7 µM, the Activity (Plasma [2]) is reported as 17 µM and the Ratio (Mus musculus) is reported as 1.3.

— ChEMBL document CHEMBL1142289, “Discovery of sulfonylalkylamides: A new class of orally active factor Xa inhibitors” (Bioorg Med Chem, 2008)
